Measurements of several laboratories.
Each line is one published result; the experiments were not run side by side.
Read-out: binding
ERBB2: Receptor tyrosine-protein kinase erbB-2 (ERBB2, Homo sapiens, UniProt P04626)
ABL1 non-phosphorylated: Tyrosine-protein kinase ABL1, non-phosphorylated (ABL1, Homo sapiens, UniProt P00519)

For `CC(C)C[C@H](NC(=O)[C@H](CO)NC(=O)[C@H](Cc1ccc(O)cc1)NC(=O)[C@H](CS)NC(=O)[C@H](CS)NC(=O)[C@@H](N)CCCCN)C(=O)O`, the Kd was 180 nM (ERBB2; fluorescence; pH 7.4).
`O=C(O)c1cc(O)c2c(c1)C(=O)c1cccc(O)c1C2=O` gave a Kd of 46700 nM (Oxysterols receptor LXR-alpha (NR1H3, Homo sapiens, UniProt Q13133); SPR).
`Cc1cnc(-c2ccc(-c3ccc(NC(=O)Nc4c(F)cc(F)cc4F)cc3F)c3c2C(=O)NC3)[nH]1` has a Kd of 5.9 nM (Tyrosine-protein kinase ITK/TSK (ITK, Homo sapiens, UniProt Q08881); competition with immobilised ligand).
`Cc1ccc(NC(=O)c2ccc(CN3CCS(=N)(=O)CC3)cc2)cc1Nc1nccc(-c2cccnc2)n1` gave a Kd of 79 nM (ABL1 non-phosphorylated; competition with immobilised ligand).
The Kd of `O=C1Nc2ccccc2C1=O` is reported as 2000 nM (Parkinson disease protein 7 (PARK7, Homo sapiens, UniProt Q99497); SPR).
`CC#CC(=O)N1CC[C@@H](n2cc(-c3ccc(Oc4c(F)cccc4F)cc3)c3c(N)n[nH]c(=O)c32)C1` gave a Kd of > 3000 nM (ERBB2; competition with immobilised ligand).
With `FC(F)(F)c1n[nH]cc1-c1nc2ccc3[nH]ncc3c2c2c1CCCC2` the Kd was 5800 nM (ABL1 non-phosphorylated; competition with immobilised ligand).
`Cc1cc2nc3c(=O)[nH]c(=O)nc-3n(C[C@H](O)[C@H](O)[C@H](O)COP(=O)(O)OP(=O)(O)OC[C@H]3O[C@@H](n4cnc5c(N)ncnc54)[C@H](O)[C@@H]3O)c2cc1C` has a Kd of 38 nM (Cytotoxic granule associated RNA binding protein TIA1 (TIA1, Homo sapiens, UniProt P31483); lysate).
`NS(=O)(=O)c1ccc(C(F)(F)F)cc1` gave a Kd of ~70 nM (Carbonic anhydrase 2 (CA2, Homo sapiens, UniProt P00918); ITC).
For `NS(=O)(=O)C(F)(F)F`, the Kd was 164 nM (Carbonic anhydrase 1 (CA1, Homo sapiens, UniProt P00915); ITC; pH 6).
`N#CC1(c2ccc(NC(=O)c3cccnc3NCc3ccncc3)cc2)CCCC1` has a Kd of 2490 nM (AMP-activated protein kinase (AMPK) alpha-1/beta-1/gamma-1 (PRKAG1/PRKAA1/PRKAB1, Homo sapiens, UniProt P54619+Q13131+Q9Y478); SPR).
With `Cc1cc(Nc2cc3ncccc3c(N[C@@H]3C[C@H]4CC[C@@H](C3)N4CCC#N)n2)n[nH]1` the Kd was 110 nM (STE20-like serine/threonine-protein kinase (SLK, Homo sapiens, UniProt Q9H2G2); competition with immobilised ligand).
